Assay results gathered from unrelated publications.
Target: Myosin light chain kinase 2, skeletal/cardiac muscle (MYLK2, Homo sapiens, UniProt Q9H1R3)

| Compound | test | conditions | endpoint | result |
| --- | --- | --- | --- | --- |
| O=C(Nc1cnn(-c2csc(C(=O)NC3COC3)c2)c1)Nc1c(F)cccc1Cl | enzyme activity, inhibitor | 5 µM | remaining activity | 83.5% |
| CNC(=O)c1ccc(Nc2ncc(C(F)(F)F)c(NCc3nccnc3N(C)S(C)(=O)=O)n2)cc1 | cell-free assay, competition with immobilised ligand | 0.1 µM | remaining binding | 63% |
| O=C1NC(=O)c2cc(Nc3ccc(F)cc3)c(Nc3ccc(F)cc3)cc21 | cell-free assay | 0.5 µM | remaining signal | 98.7% |
| CC(C)(C)c1nc(-c2cccc(NS(=O)(=O)c3c(F)cccc3F)c2F)c(-c2ccnc(N)n2)s1 | enzyme activity, inhibitor, radiometric | 1 µM | remaining activity | 112% |
| O=C1c2ccccc2-c2n[nH]c3cccc1c23 | enzyme activity, inhibitor | 0.5 µM | activity vs control | 22.2% |
| CN(C)C(=O)Cn1cc(-c2nc([C@@](C)(c3ccc(-c4cnc(N)nc4)cc3)C3CC3)no2)cn1 | cell-free assay, competition with immobilised ligand | 1 µM | remaining binding | 100% |
| Cc1sc(C(=O)NC2COC2)cc1-n1cc(NC(=O)Nc2c(F)cccc2Cl)cn1 | enzyme activity, inhibitor | 10 µM | remaining activity | 78.7% |
| COc1cc2ncnc(Nc3ccc(Oc4ccccc4)cc3C)c2cc1OC | enzyme activity, inhibitor | 1 µM | inhibition | -4% |
| CN([C@@H]1CCc2c(CC(=O)O)c3cc(S(C)(=O)=O)ccc3n2C1)S(=O)(=O)c1ccc(F)cc1 | cell-free assay, competition with immobilised ligand | 1 µM | remaining binding | 100% |
| CCCOc1ccc(OC)c(F)c1C(=O)c1ccc(C(=O)N[C@@H]2CNC[C@H]2NC(=O)c2ccc3[nH]ncc3c2)cc1 | enzyme activity, inhibitor | 10 µM | remaining activity | 76% |
| COc1cc2c(N3CCN(C(=O)Nc4ccc(OC(C)C)cc4)CC3)ncnc2cc1OCCCN1CCCCC1 | cell-free assay | 0.5 µM | remaining signal | 101% |
| Cc1ccc(C(=O)Nc2ccc(CN3CCN(C)CC3)c(C(F)(F)F)c2)cc1C#Cc1cnc2cccnn12 | enzyme activity, inhibitor | 23.5 nM | remaining activity | 100% |
| CC(C)(O)[C@H]1CC[C@H](Nc2ccc3ncc(-c4cccc(C(F)(F)F)c4)n3n2)CC1 | enzyme activity, inhibitor | 1 µM | remaining activity | 96.7% |
| CNC(=O)c1cc(Oc2ccc(NC(=O)Nc3ccc(Cl)c(C(F)(F)F)c3)cc2)ccn1 | enzyme activity, inhibitor | 0.3 µM | inhibition | 4% |
| Cc1cnc(NC2CCOCC2)nc1-n1cnc(C(=O)NC(CN)c2cc(F)cc(Cl)c2)c1 (stereo not shown) | enzyme activity, inhibitor, radiometric | 1 µM | remaining activity | 95% |
| Cn1nc(C(F)(F)F)cc1-c1cnc(N2CCc3cc(S(=O)(=O)Nc4c(F)cc(Cl)cc4F)cc(N4CCCC4=O)c32)nc1 | cell-free assay, competition with immobilised ligand | 1 µM | remaining binding | 100% |
| Cc1cc(NC(=O)c2cccc3cc(-c4cccc5[nH]nc(N)c45)ccc23)ccc1F | enzyme activity, inhibitor | 0.1 µM | activity vs control | 97% |
| NS(=O)(=O)c1cc(NC(=O)C2(c3ccccc3Cl)CC2)ccc1Oc1cccc(Cl)c1 | cell-free assay, competition with immobilised ligand | 1 µM | remaining binding | 73% |
| CCN(CC)CCNC(=O)c1c(C)[nH]c(/C=C2\C(=O)Nc3ccc(F)cc32)c1C | enzyme activity, inhibitor | 10 µM | inhibition | 92% |
